Test results reported in ChEMBL document CHEMBL1212930, “The hoiamides, structurally intriguing neurotoxic lipopeptides from Papua New Guinea marine cyanobacteria” (J Nat Prod, 2010).

How the values were obtained:
[1] = Inhibition of calcium channel in mouse neocortical neurons assessed as inhibition of intracellular calcium oscilations; assay type: cell-based
Procedure, shortened: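 Primary neocortical neurons from embryonic day 16 Swiss-Webster mice, used at 12–13 DIV. Loaded 1 h with 4 μM fluo-3 plus 0.04% pluronic F-127 in Locke's buffer (pH 7.4), washed four times. Excitation 485 nm, emission 535 nm, read every 1.5 s; 60 s baseline, then compound added as a 4× solution. IC50 given with 95% CI.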

[2] = tested on: NCI-H460; assay: Cytotoxicity against human H460 cells; assay type: functional, cell-based
[3] = Activation of voltage-gated sodium channel in mouse Neuro-2a cells assessed as intracellular sodium influx; conditions: N2a
[4] = Activation of voltage-gated sodium channel in mouse neocortical neuron assessed as intracellular sodium influx
[5] = Cytotoxicity against mouse Neuro2a cells; assay type: functional, cell-based, N2a
[6] = Homo sapiens, NCI-H460, read-out: IC50

| SMILES | IC50 ([1]; Mus musculus, read-out: IC50) | IC50 ([2]; nci-h460) | IC50 [3] | EC50 ([4]; Mus musculus, read-out: EC50) | IC50 [1] | IC50 ([5]; n2a) | EC50 [4] | IC50 [2, 6] | IC50 ([5]; Mus musculus, N2a, read-out: IC50) |
| --- | --- | --- | --- | --- | --- | --- | --- | --- | --- |
| CCC[C@@H](C)[C@H](OC(=O)c1ccc(Br)cc1)[C@H](C)[C@H]1OC(=O)[C@H]([C@@H](C)O)NC(=O)[C@H](C(C)C)OC(=O)[C@H](C)[C@H](O)[C@H]([C@@H](C)CC)NC(=O)[C@@]2(C)CSC(=N2)[C@@]2(C)CSC(=N2)c2csc(n2)C[C@H](OC)[C@@H]1C | 87.3 nM | Not Active | 3400 nM | 9300 nM |  |  |  |  |  |
| CCC[C@@H](C)[C@H](OC(C)=O)[C@H](C)[C@H]1OC(=O)[C@H]([C@@H](C)OC(C)=O)NC(=O)[C@H](C(C)C)OC(=O)[C@H](C)[C@H](OC(C)=O)[C@H]([C@@H](C)CC)NC(=O)[C@@]2(C)CSC(=N2)[C@@]2(C)CSC(=N2)c2csc(n2)C[C@H](OC)[C@@H]1C |  | Not Active |  |  | Not Active | Not Active | Not Active |  |  |
| CCC[C@@H](C)[C@H](O)[C@H](C)[C@H]1OC(=O)[C@H]([C@@H](C)O)NC(=O)[C@H](C(C)C)OC(=O)[C@H](C)[C@H](O)[C@H]([C@@H](C)CC)NC(=O)[C@@]2(C)CSC(=N2)[C@@]2(C)CSC(=N2)c2csc(n2)C[C@H](OC)[C@@H]1C [HOIAMIDE A] | 45.6 nM |  |  | 1700 nM |  |  |  | 11200 nM | 2100 nM |
| CCC[C@@H](C)[C@H](O)[C@H](C)[C@H]1OC(=O)[C@H]([C@@H](C)O)NC(=O)[C@H]([C@@H](C)CC)OC(=O)[C@H](C)[C@H](O)[C@H]([C@@H](C)CC)NC(=O)[C@@]2(C)CSC(=N2)[C@@]2(C)CSC(=N2)c2csc(n2)C[C@H](OC)[C@@H]1C [HOIAMIDE B] | 79.8 nM |  |  | 3900 nM |  | Not Active |  | 8300 nM |  |
| CCC[C@@H](C)[C@H](O)[C@H](C)[C@@H](O)[C@@H](C)[C@H](Cc1nc(C2=N[C@@](C)(C3=N[C@@](C)(C(=O)N[C@H]([C@@H](O)[C@@H](C)C(=O)OCC)[C@@H](C)CC)CS3)CS2)cs1)OC [HOIAMIDE C] |  | Not Active |  |  | Not Active | Not Active | Not Active |  |  |
